Measurements from paper PMC9260860 (Biochemistry, 2021).

How the values were obtained:
HpMTAN [1] = biological target: T1, HpMTAN (Helicobacter pylori, UniProt Q9ZMY2); format: biochemical
T1 sequence (Q9ZMY2 1-230): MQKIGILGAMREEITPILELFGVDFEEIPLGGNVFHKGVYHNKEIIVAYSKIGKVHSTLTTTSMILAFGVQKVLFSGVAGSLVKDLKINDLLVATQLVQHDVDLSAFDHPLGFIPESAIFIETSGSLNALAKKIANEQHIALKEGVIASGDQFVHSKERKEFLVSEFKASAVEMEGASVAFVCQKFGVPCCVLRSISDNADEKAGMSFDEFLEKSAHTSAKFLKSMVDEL

HpAFLDA = HpAFLDA (Helicobacter pylori, UniProt Q9ZMG8); assay: HpAFLDA inhibition assay; format: biochemical, H. pylori strain J99
[2] = biological target: human adenosine deaminase (HsADA); conditions: cited from earlier work
H. pylori J99 = assay: Inhibition of H. pylori growth in liquid culture; format: cell-based, Helicobacter pylori
HpAFLDA (jhp0252) = biological target: T2, HpAFLDA (jhp0252) (Helicobacter pylori, UniProt Q9ZMG8); assay: Enzymatic assay for HpAFLDA deaminase activity; format: biochemical, H. pylori strain J99; conditions: for fold difference of kcat/Km between AFL and adenosine: HpAFLDA, AFL greater than adenosine
T2 sequence (Q9ZMG8 1-409): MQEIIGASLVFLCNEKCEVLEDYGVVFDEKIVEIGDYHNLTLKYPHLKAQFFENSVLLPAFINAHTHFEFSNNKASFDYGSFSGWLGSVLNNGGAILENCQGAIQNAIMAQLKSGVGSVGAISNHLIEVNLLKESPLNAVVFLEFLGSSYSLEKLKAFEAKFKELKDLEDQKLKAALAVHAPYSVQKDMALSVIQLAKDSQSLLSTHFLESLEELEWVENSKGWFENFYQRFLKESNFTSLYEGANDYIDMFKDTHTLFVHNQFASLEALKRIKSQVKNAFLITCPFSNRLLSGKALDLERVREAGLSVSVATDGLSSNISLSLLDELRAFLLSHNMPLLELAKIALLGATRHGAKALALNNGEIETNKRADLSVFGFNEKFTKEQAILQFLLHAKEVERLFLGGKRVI

H. pylori = assay: Metabolite supplementation of the growth medium, effect on H. pylori cell growth; format: cell-based, Helicobacter pylori
[3] = system: Sav2595, Acel0264, Dr0824, Nis0429; conditions: four enzymes, 30 °C; cited from earlier work
H. pylori cells [4] = assay: Metabolism of AFL and FL by live H. pylori cell mixtures; format: cell-based, Helicobacter pylori; conditions: ~10^8 cells in PBS pH 7.0
How it was run: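 Live cells were taken from overnight cultures and washed twice with PBS. Incubations were started by adding 25 μM AFL or FL to ~10^8 cells in PBS (pH 7.0). Metabolites were extracted with ice-cold acetonitrile/methanol/water (40:40:20) containing 0.1 M formic acid and a deuterated SAM internal standard. Extracts were dried, redissolved in water, and quantified by reversed-phase LC-MS/MS (ESI−, MRM).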

HpMTAN [5] = biological target: T1, HpMTAN; assay: AFL and FL hydrolysis by HpMTAN; format: biochemical
H. pylori cells [6] = format: cell-based, Helicobacter pylori
[7] = substrate: Nc1ncnc2c1ncn2[C@@H]1O[C@H](CCC(=O)c2cccc(C(=O)O)c2)[C@@H](O)[C@H]1O; assay: AFL and FL hydrolysis by HpMTAN; format: biochemical, Helicobacter pylori; conditions: other: hydrolysis by HpMTAN, 50 mM HEPES pH 7.0
[8] = substrate: C[C@H]1O[C@@H](n2cnc3c(N)ncnc32)[C@H](O)[C@@H]1O; assay: Enzymatic assay for HpAFLDA deaminase activity; format: biochemical, H. pylori strain J99; conditions: other: deamination by HpAFLDA, 50 mM HEPES pH 7.0, 25 °C
[9] = substrate: Nc1ncnc2c1ncn2[C@@H]1O[C@H](CCC(=O)c2cccc(C(=O)O)c2)[C@@H](O)[C@H]1O; assay: Enzymatic assay for HpAFLDA deaminase activity; format: biochemical, H. pylori strain J99; conditions: other: deamination by HpAFLDA, 50 mM HEPES pH 7.0, 25 °C
[10] = substrate: Nc1ncnc2c1ncn2[C@@H]1O[C@H](CO)[C@@H](O)[C@H]1O; assay: Enzymatic assay for HpAFLDA deaminase activity; format: biochemical, H. pylori strain J99; conditions: other: deamination by HpAFLDA, 50 mM HEPES pH 7.0, 25 °C
[11] = deamination by HpAFLDA, 50 mM HEPES pH 7.0, 25 °C

5′-methylthioadenosine [MTA]
catalytic efficiency of MTA hydrolysis relative to AFL hydrolysis (HpMTAN [1]): > 100 fold

OC[C@H]1O[C@@H](n2cnc3c2N=CNC[C@H]3O)[C@H](O)[C@@H]1O [(8R)-CF, Coformycin, reference compound]
Ki (HpAFLDA): > 10 µM | Ki values [2]: submicromolar

CSC[C@H]1O[C@@H](n2cnc3c2N=CNC[C@H]3O)C[C@@H]1O [(8R)-MT-2′d-CF, 5′-methylthio-2′-deoxycoformycin]
inhibition of HpAFLDA activity (HpAFLDA; even at 10 μM): did not inhibit

CSC[C@H]1O[C@@H](n2cnc3c2N=CNC[C@H]3O)[C@H](O)[C@@H]1O [(8R)-MTCF, 5′-methylthiocoformycin]
type of inhibition of HpAFLDA (HpAFLDA; second phase of inhibition after reaction for 30 min): slow-onset inhibitor | IC50 (H. pylori J99; read-out: IC50, H. pylori growth, liquid medium, 72 h, microaerophilic, 37 °C): 14 ± 1 µM

O[C@@H]1CNC=Nc2c1ncn2[C@H]1C[C@H](O)[C@@H](CSc2ccccc2)O1 [(8R)-PhT-2′d-CF, 5′-phenylthio-2′-deoxycoformycin]
inhibition of HpAFLDA (in words) (HpAFLDA): showed some inhibition

CCCSC[C@H]1O[C@@H](n2cnc3c2N=CNC[C@H]3O)C[C@@H]1O [(8R)-PrT-2′d-CF, 5′-propylthio-2′-deoxycoformycin]
inhibition of HpAFLDA (in words) (HpAFLDA): showed some inhibition

Nc1ncnc2c1ncn2[C@@H]1O[C@H](CCC(=O)c2cccc(C(=O)O)c2)[C@@H](O)[C@H]1O [AFL, 6-Amino-6-deoxyfutalosine]
fold difference of kcat/Km between AFL and adenosine (HpAFLDA (jhp0252)): 26 fold | kcat (HpAFLDA (jhp0252); [11]): 0.62 s⁻¹ | effect of supplementation on cell growth (H. pylori; 200 μM AFL in the growth medium, BTDIA used to stress MK biosynthesis): did not cause a significant impact on cell growth | catalytic efficiencies for AFL deamination [3]: 4.8 × 10^6 to 7.9 × 10^5 M^−1 s^−1 | conversion of the added metabolite by live H. pylori cells (H. pylori cells [4]; 25 μM AFL): readily converted AFL to FL and adenine | hydrolysis by HpMTAN (in words) (HpMTAN [5]): capable of catalyzing only AFL hydrolysis

CCCCSC[C@H]1CN(Cc2c[nH]c3c(N)ncnc23)C[C@@H]1O [BTDIA, BuT-DADMe-ImmA]
menaquinone-6 concentrations in lipid extracts (H. pylori cells [6]; BTDIA at 14 nM, p < 0.005): decreased significantly | cellular DHFL concentrations (H. pylori cells [6]; BTDIA at its half-maximal inhibitory concentration (14 nM)): Significant decreases

O=C(O)c1cccc(C(=O)CC[C@H]2O[C@@H](n3cnc4c(=O)[nH]cnc43)[C@H](O)[C@@H]2O)c1 [FL, futalosine]
effect of supplementation on cell growth (H. pylori; FL 1 to 200 μM): did not affect cell growth | change of the FL concentration in live H. pylori cells (H. pylori cells [4]; 25 μM FL): no significant changes | hypoxanthine formation in live H. pylori cells (H. pylori cells [4]; 25 μM FL): no hypoxanthine was formed | reversal of MTCF growth inhibition by supplementation (H. pylori J99; 50 μM FL with 6-100 μM MTCF, 96 h): partially reversed the growth inhibition | hydrolysis by HpMTAN (in words) (HpMTAN [5]): not FL hydrolysis | kcat (HpMTAN [5]; hydrolysis by HpMTAN, 50 mM HEPES pH 7.0): <1e-05 s⁻¹

Nc1ncnc2c1ncn2[C@@H]1O[C@H](CSCC[C@H](N)C(=O)O)[C@@H](O)[C@H]1O [SAH, S-adenosylhomocysteine]
Km (HpAFLDA (jhp0252); [11]): 220 ± 50 µM | kcat (HpAFLDA (jhp0252); [11]): 0.12 ± 0.02 s⁻¹

Nc1ncnc2c1ncn2[C@@H]1O[C@H](CO)[C@@H](O)[C@H]1O [adenosine]
fold difference of kcat/Km between AFL and adenosine (HpAFLDA (jhp0252)): 26 fold

B1: HpMTAN (Helicobacter pylori J99) (protein)
chain: MQKIGILGAMREEITPILELFGVDFEEIPLGGNVFHKGVYHNKEIIVAYSKIGKVHSTLTTTSMILAFGVQKVLFSGVAGSLVKDLKINDLLVATQLVQHDVDLSAFDHPLGFIPESAIFIETSGSLNALAKKIANEQHIALKEGVIASGDQFVHSKERKEFLVSEFKASAVEMEGASVAFVCQKFGVPCCVLRSISDNADEKAGMSFDEFLEKSAHTSAKFLKSMVDEL
Km [7]: 1.6 ± 0.3 µM | kcat [7]: 0.022 ± 0.02 s⁻¹ | kcat/Km [7]: 14000 M⁻¹ s⁻¹

B2: HpAFLDA (jhp0252) (Helicobacter pylori J99) (protein)
chain: MQEIIGASLVFLCNEKCEVLEDYGVVFDEKIVEIGDYHNLTLKYPHLKAQFFENSVLLPAFINAHTHFEFSNNKASFDYGSFSGWLGSVLNNGGAILENCQGAIQNAIMAQLKSGVGSVGAISNHLIEVNLLKESPLNAVVFLEFLGSSYSLEKLKAFEAKFKELKDLEDQKLKAALAVHAPYSVQKDMALSVIQLAKDSQSLLSTHFLESLEELEWVENSKGWFENFYQRFLKESNFTSLYEGANDYIDMFKDTHTLFVHNQFASLEALKRIKSQVKNAFLITCPFSNRLLSGKALDLERVREAGLSVSVATDGLSSNISLSLLDELRAFLLSHNMPLLELAKIALLGATRHGAKALALNNGEIETNKRADLSVFGFNEKFTKEQAILQFLLHAKEVERLFLGGKRVI
kcat [8]: 1.6 ± 0.3 s⁻¹ | kcat/Km [8]: 12000 M⁻¹ s⁻¹ | Km [9]: 9 ± 1 µM | kcat [9]: 0.62 ± 0.03 s⁻¹ | kcat/Km [9]: 68000 M⁻¹ s⁻¹ | Km [10]: 170 ± 40 µM | kcat [10]: 0.44 ± 0.06 s⁻¹ | kcat/Km [10]: 2600 M⁻¹ s⁻¹
